Measured values from different studies.
Lines come from different studies, so protocols differ.
Medium: Caco-2

O=C1CCC(N2Cc3cc(C4CCN(Cc5ccccc5)CC4)ccc3C2=O)C(=O)N1 (stereo not shown)
efflux ratio (10 µM, 2 h): 1.9

COc1cc(NC(=O)Cn2cc(Cl)c3cc(F)c(-c4cnn(C)c4)cc32)cc(OC)c1OC
efflux ratio: 18.2

O=C(NCc1nc(-c2ccc(C(F)(F)F)cc2)cs1)[C@H]1CCCN(C(=O)CO[C@H]2CCCNC2)C1
efflux ratio: 160

CO/N=C(\C(=O)N[C@@H]1C(=O)N2C(C(=O)O)=C(CSC(=O)c3ccco3)CS[C@H]12)c1csc(N)n1
efflux ratio (200 µg/mL, 2 h, pH 7.4): 1.96

CC(C)c1nc(N(C)S(C)(=O)=O)nc(-c2ccc(F)cc2)c1/C=C/[C@@H](O)C[C@@H](O)CC(=O)O
efflux ratio (5 µM, 2 h): 142

CC(C)(N)COCC(=O)N1CCC[C@H](C(=O)NCc2nc(-c3ccc(C(F)(F)F)cc3)cs2)C1
efflux ratio: 240

Cc1cc(C)c(CNC(=O)c2cc(Cl)c3c(c2C)O[C@@](C)([C@H]2CC[C@H](N(C)C)CC2)O3)c(=O)[nH]1
efflux ratio (1 µM): 52.4

O=c1c(O[C@@H]2O[C@H](CO)[C@H](O)[C@H](O)[C@H]2O)c(-c2ccc(O)c(O)c2)oc2cc(O)cc(O)c12
efflux ratio (50 µg/mL): 1.26

N#Cc1ccc(C[C@H](Nc2ncc(-c3ccc(F)cc3)o2)C(=O)N2CCc3ccccc32)cc1
efflux ratio (100 µM, 2 h): 19

CCOCC(=O)N1CCC[C@H](C(=O)NCc2nc(-c3ccc(C#N)nc3)cs2)C1
efflux ratio: 4.3

O=c1cc(-c2ccc(O)cc2)oc2c([C@@H]3O[C@H](CO)[C@@H](O)[C@H](O)[C@H]3O)c(O)cc(O)c12
efflux ratio (50 µg/mL): 1.11

N[C@@H](COCC(=O)N1CCC[C@H](C(=O)NCc2nc(-c3ccc(C(F)(F)F)cc3)cs2)C1)c1ccccc1
efflux ratio: 11

N#Cc1ccc(C[C@H](Nc2nnc(-c3ccc(F)cc3)s2)C(=O)N2CCc3ccccc32)cc1
efflux ratio (100 µM, 2 h): > 20
